Bioassay records from PubChem BioAssay.
This is one part of a sample in which hits are shown more often than they occur.
INS promoter act = activators of insulin promoter-driven GFP, primary screen, imaging, TRM-6 cells (human fetal islet line), eGFP reporter, cell count. plate-scaled: unstimulated 0, stimulated control 100. activation, % at 2 µM. hit rate 0.81% among 130,000;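 active = activation at 2 µM above a set limit, confirmed on inspection of the cell images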;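 note: share of cells whose green reporter signal exceeds an intensity cutoff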
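test system = TRM-6 insulin promoter–eGFP reporter cells | benchmarks = stimulated versus unstimulated wells as plate controls | read-out basis = percent cells above green-intensity threshold, converted to percent activation versus plate controls | detection = fixed-cell fluorescence microscopy, eGFP plus Hoechst | incubation = tamoxifen pre-incubation 15 h overnight, then compound exposure 48 h at 37 °C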
* = called active by the depositor.

For O=C(Nc1nc(SCc2ccc(F)cc2)ns1)c1ccco1 the results were INS promoter act 93.6.
For O=C(NCCCn1ccnc1)c1cccc(S(=O)(=O)NCc2ccccc2)c1 the results were INS promoter act 400.0*.
For CCOC(=O)c1c(C)n(C)c2ccc(OC)c(NC(=O)CCN3CCSCC3)c12 the results were INS promoter act 7.1.
Screening Cc1ccc(C(=O)NCC(=O)NCC(=O)OCC(=O)c2cccs2)cc1 returned INS promoter act 471.4*.
Screening CN(C)c1ccc(NC(=O)COC(=O)CCC(=O)c2ccc(F)cc2)cc1 returned INS promoter act -2.9.
For COc1ccc(S(=O)(=O)N2CCN(CC(=O)Nc3cccc(F)c3)CC2)cc1 the results were INS promoter act -3.2.
Cc1cccc(-c2nc(CN3CCCC(C(=O)NC4CCCCCC4)C3)c(C)o2)c1 (centres undefined) was read as INS promoter act 171.4*.
For O/N=C1\CCCC\C1=C/c1ccccc1 the results were INS promoter act -8.3.
`COc1cc(C2C(C(=O)c3ccc(C)o3)=C(O)C(=O)N2c2cc(C)on2)cc(Br)c1O` (centres undefined) gave INS promoter act 5.3.
For Cc1[nH]c(=O)[nH]c(=O)c1S(=O)(=O)N1CCC(C(=O)N2CCN(Cc3ccccc3)CC2)CC1 the results were INS promoter act 6.5.
`COC(=O)c1sccc1NC(=O)Cc1ccc(Br)cc1` gave INS promoter act -3.4.
CCOC(=O)c1sc2nc(C)[nH]c(=S)c2c1C was read as INS promoter act -78.6.
For O=C(NCCc1ccccc1)c1ccc(-c2ccccc2C(F)(F)F)o1 the results were INS promoter act 4.8.
COC(=O)CN1C(=S)N(Cc2ccccc2)C(=O)C1CC(=O)Nc1ccc(OC)cc1 (centres undefined) was read as INS promoter act -80.0.
For CCOC(=O)C1CN(S(=O)(=O)c2ccc(C)cc2)CCN1S(=O)(=O)c1ccc(C)cc1 (centres undefined) the results were INS promoter act 386.7.
Screening O=C(c1c(F)cccc1F)N1CCN(c2ncccn2)CC1 returned INS promoter act 0.0.
Screening COc1ccc(Nc2nc(Nc3ccc(OC)cc3OC)nc(N3CCN(C)CC3)n2)c(OC)c1 returned INS promoter act 316.7*.
COc1cccc(N2CCN(CC(=O)NC(=O)NCc3ccco3)CC2)c1 was read as INS promoter act -8.3.
CCOC(=O)c1cccc(NC(=O)c2ccc(N(C)C)cc2)c1 was read as INS promoter act -7.4.
`CCOc1ccc(CCNC(=O)COC(=O)c2ccco2)cc1OCC` gave INS promoter act 0.0.
For CCOC(=O)c1c(NC(=O)c2ccc(Cl)cc2)csc1C the results were INS promoter act -9.7.
For Cc1cc(C(F)(F)F)nc(CCNCc2c(C(=O)N3CCCC3)nc3ccccn23)n1 the results were INS promoter act -4.3.
Cc1cccc(-c2nc(CS(=O)CC(=O)NCC3CCCO3)c(C)o2)c1 (centres undefined) was read as INS promoter act 0.0.
For CC(C)(C)n1nnnc1CN1CCN(C(c2ccccc2)c2ccccc2)CC1 the results were INS promoter act -6.7.
CCOc1cc(/C=N\NC(=O)CN2CCOCC2)ccc1OCc1ccc(F)cc1 was read as INS promoter act 3.7.
Screening COc1cc(OC)c(CNC2CCCCCC2)cc1Br returned INS promoter act 0.0.
`CCOc1cc(CNc2ccc3c(c2)CCC3)ccc1OC` gave INS promoter act -6.5.
For COc1cccc2cccc(/C=N/n3cnnc3)c12 the results were INS promoter act 0.0.
`CC1(C)Cc2c(sc(NC(=S)NC(=O)c3ccccc3)c2C(=O)O)CO1` gave INS promoter act 0.0.
For O=C(Cc1ccccc1)Nc1ccc(CN2CCOCC2)cc1 the results were INS promoter act 5.9.
For O=C1OC(C(=O)O)Cc2ccccc21 (centres undefined) the results were INS promoter act 271.4.
Screening O=C(COC(=O)c1cccnc1Cl)c1ccc(F)cc1 returned INS promoter act 426.3*.
`COc1ccc(NC(=O)Nc2ccc(Br)c(C)c2)cc1` gave INS promoter act 5.3.
Screening Cc1ccc(-c2n[nH]c(=S)n2-c2ccccc2)cc1 returned INS promoter act 484.6*.
Screening CCOC(=O)Cc1ccc2sc(-c3ccccc3)nc2c1 returned INS promoter act 9.1.
CN1CC=C2C(C#N)=C(N)C(C#N)(C#N)[C@H](c3cccs3)[C@H]2C1 was read as INS promoter act 107.9.
Screening O=C(c1ccc(NS(=O)(=O)c2cccs2)cc1)N1CCCCC1 returned INS promoter act -3.2.
For O=C(Nc1ccccc1)c1ccncc1 the results were INS promoter act -5.7.
C=CCn1c(Cc2cccs2)nnc1SC/C=C/c1ccccc1 was read as INS promoter act 80.6*.
Screening Cn1nnnc1SCC(=O)N1c2ccccc2Sc2ccccc21 returned INS promoter act -9.1.
O=C(NCc1cccnc1)C1c2ccccc2C(=O)N1Cc1ccco1 (centres undefined) was read as INS promoter act -3.6.
Screening COC(=O)c1cc2sccc2n1CC(=O)N1CCCc2ccccc21 returned INS promoter act 192.9*.
Screening S=C(NCc1cccs1)NCC1CCCO1 (centres undefined) returned INS promoter act 0.0.
